Source: ChEMBL document CHEMBL3272198, “Preparation and in vitro antifungal activities of some quinolizidine derived hemiaminals and beta-tert-amino sulfides” (1976)
The source made the active and inactive calls. The rule behind the calls is not given here.

Tests used:
Type in all cases: functional
Blastomyces dermatitidis [1] = experiment: Antifungal activity against Blastomyces dermatitidis Gilchrist & Stokes isolate 1107 at 10 ug/ml after 3 weeks (reference value: 40 mm); conditions: Gilchrist & Stokes isolate 1107, 504 h, read-out: DIZ
Procedure, shortened: (§1)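 Mycelial phase grown on Sabouraud dextrose agar at 25°C. Agar pH was set to 6 before the test solution was added and was 5.0-5.5 after. Test solutions contained HOAc and Me2SO, and solvent and blank controls were included. Each quadrant was center-inoculated with a 2 × 2 mm piece of a 2-week-old mycelial culture. Colony diameter was measured weekly for 3 weeks and reported as total increments (mm). Duplicates were run.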

Histoplasma capsulatum [2] = experiment: Antifungal activity against Histoplasma capsulatum Darling isolate 1098 at 20 ug/ml after 1 week (reference value: 12 mm); conditions: Darling isolate 1098, 168 h, read-out: DIZ
Histoplasma capsulatum [3] = experiment: Antifungal activity against Histoplasma capsulatum Darling isolate 1098 at 60 ug/ml after 2 weeks (reference value: 21 mm); conditions: Darling isolate 1098, 336 h, read-out: DIZ
Histoplasma capsulatum [4] = experiment: Antifungal activity against Histoplasma capsulatum Darling isolate 1098 at 40 ug/ml after 2 weeks (reference value: 21 mm); conditions: Darling isolate 1098, 336 h, read-out: DIZ
Blastomyces dermatitidis [5] = experiment: Antifungal activity against Blastomyces dermatitidis Gilchrist & Stokes isolate 1107 at 40 ug/ml after 3 weeks (reference value: 40 mm); conditions: Gilchrist & Stokes isolate 1107, 504 h, read-out: DIZ; procedure, shortened: as §1
Blastomyces dermatitidis [6] = experiment: Antifungal activity against Blastomyces dermatitidis Gilchrist & Stokes isolate 1107 at 1 ug/ml after 3 weeks (reference value: 40 mm); conditions: Gilchrist & Stokes isolate 1107, 504 h, read-out: DIZ; procedure, shortened: as §1
Histoplasma capsulatum [7] = experiment: Antifungal activity against Histoplasma capsulatum Darling isolate 1098 at 10 ug/ml after 3 weeks (reference value: 28 mm); conditions: Darling isolate 1098, 504 h, read-out: DIZ
Histoplasma capsulatum [8] = experiment: Antifungal activity against Histoplasma capsulatum Darling isolate 1106 at 100 ug/ml after 3 weeks (reference value: 31 mm); conditions: Darling isolate 1106, 504 h, read-out: DIZ
Histoplasma capsulatum [9] = experiment: Antifungal activity against Histoplasma capsulatum Darling isolate 1098 at 100 ug/ml after 1 week (reference value: 12 mm)
Histoplasma capsulatum [10] = experiment: Antifungal activity against Histoplasma capsulatum Darling isolate 1098 at 80 ug/ml after 2 weeks (reference value: 21 mm); conditions: Darling isolate 1098, 336 h, read-out: DIZ
Blastomyces dermatitidis [11] = experiment: Antifungal activity against Blastomyces dermatitidis Gilchrist & Stokes isolate 1099 at 80 ug/ml after 2 weeks (reference value: 27 mm)
Blastomyces dermatitidis [12] = experiment: Antifungal activity against Blastomyces dermatitidis Gilchrist & Stokes isolate 1099 at 100 ug/ml after 3 weeks (reference value: 34 mm); conditions: Gilchrist & Stokes isolate 1099, 504 h, read-out: DIZ; procedure, shortened: as §1
Blastomyces dermatitidis [13] = experiment: Antifungal activity against Blastomyces dermatitidis Gilchrist & Stokes isolate 1099 at 20 ug/ml after 1 week (reference value: 14 mm); procedure, shortened: as §1
Histoplasma capsulatum [14] = experiment: Antifungal activity against Histoplasma capsulatum Darling isolate 1106 at 80 ug/ml after 3 weeks (reference value: 31 mm); conditions: Darling isolate 1106, 504 h, read-out: DIZ
Histoplasma capsulatum [15] = experiment: Antifungal activity against Histoplasma capsulatum Darling isolate 1098 at 10 ug/ml after 2 weeks (reference value: 21 mm); conditions: Darling isolate 1098, 336 h, read-out: DIZ
Blastomyces dermatitidis [16] = experiment: Antifungal activity against Blastomyces dermatitidis Gilchrist & Stokes isolate 1099 at 40 ug/ml after 1 week (reference value: 14 mm)
Histoplasma capsulatum [17] = experiment: Antifungal activity against Histoplasma capsulatum Darling isolate 1106 at 60 ug/ml after 2 weeks (reference value: 25 mm); conditions: Darling isolate 1106, 336 h, read-out: DIZ
Blastomyces dermatitidis [18] = experiment: Antifungal activity against Blastomyces dermatitidis Gilchrist & Stokes isolate 1099 at 1 ug/ml after 1 week (reference value: 14 mm); conditions: Gilchrist & Stokes isolate 1099, 168 h, read-out: DIZ; procedure, shortened: as §1
Blastomyces dermatitidis [19] = experiment: Antifungal activity against Blastomyces dermatitidis Gilchrist & Stokes isolate 1099 at 100 ug/ml after 2 weeks (reference value: 27 mm)
Blastomyces dermatitidis [20] = experiment: Antifungal activity against Blastomyces dermatitidis Gilchrist & Stokes isolate 1107 at 1 ug/ml after 2 weeks (reference value: 35 mm); conditions: Gilchrist & Stokes isolate 1107, 336 h, read-out: DIZ; procedure, shortened: as §1
Histoplasma capsulatum [21] = experiment: Antifungal activity against Histoplasma capsulatum Darling isolate 1106 at 40 ug/ml after 1 week (reference value: 14 mm); conditions: Darling isolate 1106, 168 h, read-out: DIZ
Blastomyces dermatitidis [22] = experiment: Antifungal activity against Blastomyces dermatitidis Gilchrist & Stokes isolate 1099 at 1 ug/ml after 2 weeks (reference value: 27 mm); conditions: Gilchrist & Stokes isolate 1099, 336 h, read-out: DIZ; procedure, shortened: as §1
Histoplasma capsulatum [23] = experiment: Antifungal activity against Histoplasma capsulatum Darling isolate 1106 at 1 ug/ml after 2 weeks (reference value: 25 mm); conditions: Darling isolate 1106, 336 h, read-out: DIZ
Histoplasma capsulatum [24] = experiment: Antifungal activity against Histoplasma capsulatum Darling isolate 1106 at 60 ug/ml after 1 week (reference value: 14 mm); conditions: Darling isolate 1106, 168 h, read-out: DIZ
Blastomyces dermatitidis [25] = experiment: Antifungal activity against Blastomyces dermatitidis Gilchrist & Stokes isolate 1107 at 60 ug/ml after 2 weeks (reference value: 35 mm); conditions: Gilchrist & Stokes isolate 1107, 336 h, read-out: DIZ; procedure, shortened: as §1
Histoplasma capsulatum [26] = experiment: Antifungal activity against Histoplasma capsulatum Darling isolate 1106 at 60 ug/ml after 3 weeks (reference value: 31 mm); conditions: Darling isolate 1106, 504 h, read-out: DIZ
Blastomyces dermatitidis [27] = experiment: Antifungal activity against Blastomyces dermatitidis Gilchrist & Stokes isolate 1107 at 10 ug/ml after 1 week (reference value: 20 mm); procedure, shortened: as §1
Blastomyces dermatitidis [28] = experiment: Antifungal activity against Blastomyces dermatitidis Gilchrist & Stokes isolate 1107 at 100 ug/ml after 2 weeks (reference value: 35 mm); conditions: Gilchrist & Stokes isolate 1107, 336 h, read-out: DIZ; procedure, shortened: as §1
Histoplasma capsulatum [29] = experiment: Antifungal activity against Histoplasma capsulatum Darling isolate 1106 at 100 ug/ml after 2 weeks (reference value: 25 mm); conditions: Darling isolate 1106, 336 h, read-out: DIZ
Blastomyces dermatitidis [30] = experiment: Antifungal activity against Blastomyces dermatitidis Gilchrist & Stokes isolate 1107 at 80 ug/ml after 2 weeks (reference value: 35 mm); conditions: Gilchrist & Stokes isolate 1107, 336 h, read-out: DIZ; procedure, shortened: as §1
Histoplasma capsulatum [31] = experiment: Antifungal activity against Histoplasma capsulatum Darling isolate 1098 at 1 ug/ml after 1 week (reference value: 12 mm); conditions: Darling isolate 1098, 168 h, read-out: DIZ
Histoplasma capsulatum [32] = experiment: Antifungal activity against Histoplasma capsulatum Darling isolate 1106 at 20 ug/ml after 1 week (reference value: 14 mm); conditions: Darling isolate 1106, 168 h, read-out: DIZ
Histoplasma capsulatum [33] = experiment: Antifungal activity against Histoplasma capsulatum Darling isolate 1098 at 60 ug/ml after 3 weeks (reference value: 28 mm); conditions: Darling isolate 1098, 504 h, read-out: DIZ

C[C@@H]1[C@H](O)[C@@H](C)/C=C/C=C/C=C/C=C/C=C/C=C/C=C/[C@H](O[C@@H]2O[C@H](C)[C@@H](O)[C@H](N)[C@@H]2O)C[C@@H]2O[C@](O)(C[C@@H](O)C[C@@H](O)[C@H](O)CC[C@@H](O)C[C@@H](O)CC(=O)O[C@H]1C)C[C@H](O)[C@H]2C(=O)O [AMPHOTERICIN B]
zone of inhibition at 10 µg/mL (Blastomyces dermatitidis [1]): 15 mm | zone of inhibition at 20 µg/mL (Histoplasma capsulatum [2]): 8 mm | zone of inhibition at 60 µg/mL (Histoplasma capsulatum [3]): 9 mm | zone of inhibition at 40 µg/mL (Histoplasma capsulatum [4]): 11 mm | zone of inhibition at 40 µg/mL (Blastomyces dermatitidis [5]): 13 mm | zone of inhibition at 1 µg/mL (Blastomyces dermatitidis [6]): 32 mm | zone of inhibition at 10 µg/mL (Histoplasma capsulatum [7]): 19 mm | zone of inhibition at 100 µg/mL (Histoplasma capsulatum [8]): 10 mm | Activity (Histoplasma capsulatum [9]): inactive | zone of inhibition at 80 µg/mL (Histoplasma capsulatum [10]): 10 mm | Activity (Blastomyces dermatitidis [11]): Active | zone of inhibition at 100 µg/mL (Blastomyces dermatitidis [12]): 2 mm | Activity (Blastomyces dermatitidis [13]): Active | zone of inhibition at 80 µg/mL (Histoplasma capsulatum [14]): 12 mm | zone of inhibition at 10 µg/mL (Histoplasma capsulatum [15]): 14 mm | Activity (Blastomyces dermatitidis [16]): Active | zone of inhibition at 60 µg/mL (Histoplasma capsulatum [17]): 9 mm | zone of inhibition at 1 µg/mL (Blastomyces dermatitidis [18]): 7 mm | Activity (Blastomyces dermatitidis [19]): Active | zone of inhibition at 1 µg/mL (Blastomyces dermatitidis [20]): 19 mm | zone of inhibition at 40 µg/mL (Histoplasma capsulatum [21]): 6 mm | zone of inhibition at 1 µg/mL (Blastomyces dermatitidis [22]): 10 mm | zone of inhibition at 1 µg/mL (Histoplasma capsulatum [23]): 18 mm | zone of inhibition at 60 µg/mL (Histoplasma capsulatum [24]): 6 mm | zone of inhibition at 60 µg/mL (Blastomyces dermatitidis [25]): 10 mm | zone of inhibition at 60 µg/mL (Histoplasma capsulatum [26]): 13 mm | Activity (Blastomyces dermatitidis [27]): inactive | zone of inhibition at 100 µg/mL (Blastomyces dermatitidis [28]): 6 mm | zone of inhibition at 100 µg/mL (Histoplasma capsulatum [29]): 6 mm | zone of inhibition at 80 µg/mL (Blastomyces dermatitidis [30]): 10 mm | zone of inhibition at 1 µg/mL (Histoplasma capsulatum [31]): 9 mm | zone of inhibition at 20 µg/mL (Histoplasma capsulatum [32]): 6 mm | zone of inhibition at 60 µg/mL (Histoplasma capsulatum [33]): 13 mm
